A short description of series [1]: Half-life period was determined. The format is ADME. The gist of the method: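 Hydrolysis followed by HPLC at 280 nm. 100 μM compound, made from 30 mM DMSO stock, in complete medium lacking uracil (pH 4.2-4.3, unadjusted). Half-life derived from the pseudo-first-order hydrolysis rate constant.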
Series [2] deals with NAD-dependent histone deacetylase SIR2 (Saccharomyces cerevisiae S288c) (UniProt P06700). The series is described as follows: Sirtuin 2 inhibitory activity and was reported as minimum growth-stimulating concentration in Saccharomyces cerevisiae. In outline: (§1)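 Telomeric-silencing growth assay in S. cerevisiae UCC2210 (adh4::URA3-TEL VII-L), ca. 13 500 cells/well, in synthetic complete medium lacking uracil. Compound at 150 μM to 73 nM final, DMSO ≤2%, 30 °C for about 40–48 h. OD660 read, initial background subtracted. MGC is the concentration giving 10% of the reference maximal growth. Triplicate, ±1 SD.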

For series [3] the target is unchanged. Nature of the series: In vitro inhibition of sirtuin 2 was evaluated using yeast whole cell lysates at 75 uM; values are per cent of control.
In another series the target is Saccharomyces cerevisiae. Nature of the series: Toxicity against Saccharomyces cerevisiae assessed as growth inhibition in complete medium.
In series [4] the target is NAD-dependent histone deacetylase SIR2 (Saccharomyces cerevisiae S288c) (UniProt P06700). Nature of the series: Selectivity index was reported as the ratio of the MGC to IC50 value.
Series [5] shares this target. The series is described as follows: Tested for Sir2 inhibitory activity and was reported as minimum growth-stimulating concentration in Saccharomyces cerevisiae. In outline:
as §1

Series [6] has the same target. Nature of the series: Tested for Sirtuin 2 inhibitory activity and was reported as minimum growth-stimulating concentration in Saccharomyces cerevisiae. In outline: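 Cell-based telomeric silencing read-out in yeast strain UCC2210 (Mata ppr1 adh4::URA3-TEL VII-L), about 13 500 cells per well, grown in synthetic complete medium lacking uracil. Compounds tested at 150 µM to 73 nM, with at most 2% DMSO. Incubation at 30 °C for about 40–48 h. Growth read as OD660 minus initial background. MGC is the concentration giving 10% of reference maximal growth. Triplicate, ±1 SD.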

Some results are limits rather than exact numbers.

NAD-dependent histone deacetylase SIR2 (Saccharomyces cerevisiae S288c), sequence (P06700 whole entry): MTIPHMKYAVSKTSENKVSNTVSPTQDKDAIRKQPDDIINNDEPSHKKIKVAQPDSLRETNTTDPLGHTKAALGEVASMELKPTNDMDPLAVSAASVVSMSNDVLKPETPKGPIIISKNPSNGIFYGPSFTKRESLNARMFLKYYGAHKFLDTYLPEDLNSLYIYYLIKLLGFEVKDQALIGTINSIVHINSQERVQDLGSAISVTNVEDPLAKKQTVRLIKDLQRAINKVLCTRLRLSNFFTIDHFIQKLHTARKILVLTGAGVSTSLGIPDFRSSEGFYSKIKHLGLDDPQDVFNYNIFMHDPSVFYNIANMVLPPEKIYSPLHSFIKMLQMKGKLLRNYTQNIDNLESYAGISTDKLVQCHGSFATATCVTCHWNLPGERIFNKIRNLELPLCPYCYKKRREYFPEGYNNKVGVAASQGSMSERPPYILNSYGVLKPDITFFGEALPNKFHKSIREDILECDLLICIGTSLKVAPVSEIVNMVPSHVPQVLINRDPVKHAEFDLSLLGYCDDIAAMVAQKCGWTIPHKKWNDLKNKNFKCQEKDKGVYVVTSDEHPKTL

In turn, `O=C1CCCc2c(ccc3ccccc23)O1` showed a half-life in series [1] of 49.5 h. Also, in series [2], the MGC is > 150 µM. The same compound had a residual activity in series [3] of 82%. Also, the IC50 on Saccharomyces cerevisiae was 12 µM.
`CC(C)CC1Cc2c(ccc3ccccc23)OC1=O` (configuration not stated): the MGC in series [2] is > 150 µM.
Consider `CC1Cc2c(ccc3ccccc23)OC1=O` (configuration not stated), for which the SI in series [4] came to 10. This compound came in with an MGC in series [2] of 5.4 µM. The residual activity in series [3] is 94%. Moreover, at Saccharomyces cerevisiae, the IC50 came to 52 µM.
`COc1cc2ccccc2c2c1OC(=O)CC2`: the SI in series [4] worked out at 85. The MGC in series [2] came to 1.5 µM. In addition, the IC50 on Saccharomyces cerevisiae was determined as 128 µM.
For `O=C1CCc2c(ccc3ccc4c(c23)CCC(=O)O4)O1`, the MGC in series [2] was > 150 µM. In addition, at Saccharomyces cerevisiae, the IC50 was ≥ 150 µM.
Regarding `O=C(COc1cccc2ccccc12)ON1C(=O)CCC1=O`, the MGC in series [2] is > 150 µM. Moreover, the IC50 at Saccharomyces cerevisiae was ≥ 150 µM.
For `COc1cc2c(c3ccccc13)CCC(=O)O2`, the SI in series [4] amounted to 24. Moreover, in series [2], the MGC worked out at 1.8 µM. At Saccharomyces cerevisiae, the half-maximal inhibitory concentration (IC50) was found to be 44 µM.
Turning to `O=C1Cc2ccccc2O1`, in series [4], the SI was > 6. Also, in series [2], the MGC worked out at 24 µM. For the same compound, the residual activity in series [3] turned out to be 89%. Also, on Saccharomyces cerevisiae, the IC50 was ≥ 150 µM.
`O=C1CCc2c(ccc3cc(O)ccc23)O1`: the SI in series [4] is > 39. In series [2], the MGC worked out at 38 µM. Also, in series [3], the residual activity stood at 85%. The IC50 at Saccharomyces cerevisiae was ≥ 150 µM.
`O=C1Cc2c(ccc3ccccc23)O1`: in series [1], the half-life was 12.2 h. The MGC in series [2] was > 150 µM. For the same compound, on Saccharomyces cerevisiae, the IC50 is 59 µM.
Regarding `O=C1CCc2c(c(OCc3ccccc3)cc3ccccc23)O1`, in series [4], the SI is 29. The compound further had an MGC in series [2] of 0.97 µM. Also, the residual activity in series [3] is 17%. Besides, at Saccharomyces cerevisiae, the half-inhibitory concentration (IC50) is 27 µM.
The like results for `O=C1CCc2cc3ccccc3cc2O1` were, in that order, 10, 15 µM, 85% and ≥ 150 µM.
Consider `CC(C)(C)OC(=O)NCCOCCOc1cc2ccccc2c2c1OC(=O)CC2`, for which the SI in series [4] worked out at 13. Further, the MGC in series [2] is 6.4 µM. In addition, on Saccharomyces cerevisiae, the IC50 was found to be 86 µM.
Consider `C=CCC1Cc2c(ccc3ccccc23)OC1=O` (configuration not stated), for which the MGC in series [2] is > 150 µM. The residual activity in series [3] was 86%.
`O=C1CCc2ccc3ccccc3c2O1`: the SI in series [4] came to 27. Besides, the half-life in series [1] is 6.9 h. In addition, the MGC in series [2] came to 2.4 µM. For the same compound, the residual activity in series [3] was found to be 87%. In addition, the IC50 at Saccharomyces cerevisiae was 65 µM.
Regarding `CNC(=O)CCc1c(O)ccc2ccccc12`, the SI in series [4] was > 26. Also, the MGC in series [2] turned out to be 5.8 µM. Further, the IC50 at Saccharomyces cerevisiae was ≥ 150 µM.
In the case of `O=c1ccc2ccccc2o1`, the residual activity in series [3] stood at 74%. Besides, the MGC in series [5] was > 150 µM.
For `CCN(CC)C(=O)CCc1c(O)ccc2ccccc12`, the MGC in series [2] was > 150 µM. For the same compound, the residual activity in series [3] amounted to 88%. The IC50 on Saccharomyces cerevisiae turned out to be 125 µM.
The like results for `O=C(O)CCc1c(O)ccc2ccccc12` were, in that order, > 150 µM, 87% and ≥ 150 µM.
In the case of `O=C1CC(c2ccccc2)c2c(ccc3ccccc23)O1` (configuration not stated), the MGC in series [2] was > 150 µM. Also, the residual activity in series [3] was determined as 90%.
The like results for `O=C1CCc2c(ccc3c4c(ccc23)OC(=O)CC4)O1` were, in that order, > 150 µM and 87%.
The like results for `O=C1OC(=O)c2cccc3cccc1c23` were, in that order, > 150 µM and 94%.
As to `O=C1CCc2c(ccc3c(O)cccc23)O1`, the SI in series [4] is > 107. Besides, the MGC in series [2] was 16 µM. For the same compound, the 50% inhibitory concentration (IC50) at Saccharomyces cerevisiae was ≥ 150 µM.
As to `O=C1CCc2c(ccc3ccccc23)N1`, the T1/2 result in series [1] is recorded as “No hydrolysis obsd”. Further, the MGC in series [2] was > 150 µM. The residual activity in series [3] was determined as 92%. Besides, the IC50 at Saccharomyces cerevisiae is ≥ 150 µM.
As for `CCOC(=O)C1Cc2c(ccc3ccccc23)OC1=O` (configuration not stated), in series [2], the MGC is > 150 µM. In series [3], this compound showed a residual activity of 66%. For the same compound, the 50% inhibitory concentration (IC50) on Saccharomyces cerevisiae was ≥ 150 µM.
As to `COc1ccc2c3c(ccc2c1)OC(=O)CC3`, the SI in series [4] stood at 5. The MGC in series [2] came out at 13.8 µM. The compound also showed a residual activity in series [3] of 84%. Further, on Saccharomyces cerevisiae, the 50% inhibitory concentration (IC50) was 73 µM.
The like results for `O=C1CCc2c(c3c(c4ccccc24)CCC(=O)O3)O1` were, in that order, 18, 4.9 µM, 80% and 89 µM.
As to `COc1ccc2ccc3c(c2c1)CCC(=O)O3`, in series [2], the MGC was > 150 µM.
As to `O=C1CCc2c(c3oc(=O)ccc3c3ccccc23)O1`, the SI in series [4] is > 29. The residual activity in series [3] was 83%. Further, the MGC in series [5] was found to be 5.1 µM. Moreover, the IC50 at Saccharomyces cerevisiae was ≥ 150 µM.
As to `NC(=O)CCc1c(O)ccc2ccccc12`, in series [4], the SI was 158. Moreover, the MGC in series [2] stood at 0.79 µM. Besides, the residual activity in series [3] was 80%. For the same compound, on Saccharomyces cerevisiae, the IC50 stood at 125 µM.
`O=C1CCc2c(ccc3ccccc23)S1` had a half-life in series [1] of 13 h. For the same compound, the MGC in series [2] is > 150 µM. Moreover, on Saccharomyces cerevisiae, the IC50 turned out to be 25 µM.
On to `COc1cccc2c3c(ccc12)OC(=O)CC3`, for which, in series [2], the MGC was 5.5 µM.
The compound `COC(=O)CCc1c(O)ccc2ccccc12` registered an MGC in series [2] of 5.2 µM. Besides, the residual activity in series [3] is 75%.
Take `O=C1CCc2c(c(O)cc3ccccc23)O1`: in series [4], the SI amounted to 161. The MGC in series [2] worked out at 0.69 µM. For the same compound, the IC50 at Saccharomyces cerevisiae was 111 µM.
With `O=c1ccc2c(ccc3ccccc32)o1`, in series [1], the half-life was > 100 h. Besides, the MGC in series [2] is > 150 µM. In addition, the residual activity in series [3] worked out at 73%. Moreover, the half-maximal inhibitory concentration (IC50) at Saccharomyces cerevisiae is 86 µM.
Take `O=C1CCc2ccc3c(O)cccc3c2O1`: the SI in series [4] is > 7. The MGC in series [2] amounted to 21 µM. Besides, the IC50 on Saccharomyces cerevisiae was ≥ 150 µM.
With `OCCCc1c(O)ccc2ccccc12`, the MGC in series [2] was > 150 µM. The compound further came in with a residual activity in series [3] of 88%. Also, the IC50 on Saccharomyces cerevisiae is ≥ 150 µM.
With `O=C1CCCc2c1ccc1ccccc21`, the MGC in series [2] was > 150 µM. Besides, the IC50 on Saccharomyces cerevisiae was 81 µM.
Compound `O=C1CCc2c(cc(O)c3ccccc23)O1` displayed an MGC in series [2] of 11 µM.
`O=C1CCc2c(ccc3ccccc23)O1` [SPLITOMICIN] showed a half-life in series [1] of 7.5 h. In series [6], this compound gave an MGC of 0.49 µM. For the same compound, the residual activity in series [3] came to 66%.
Take `O=C1CCc2c(ccc3ccc(O)cc23)O1`: the SI in series [4] is 3. The compound further displayed an MGC in series [2] of 48 µM. Further, on Saccharomyces cerevisiae, the IC50 was 134 µM.
In series [2], `O=C1CCc2ccccc2O1` returned an MGC of 0.85 µM. The same compound gave a residual activity in series [3] of 15%.

The half-life is the time in which the quantity being followed falls by half. A higher half-life goes with slow loss. In general, residual activity refers to the share of the control activity or signal that is left under treatment. A lower residual activity goes with a large loss of activity. As a reminder, the IC50 is the point on the concentration scale where inhibition reaches its midpoint.

The values above are taken from ChEMBL document CHEMBL1148278 (J Med Chem, 2004).
